Test results published in ChEMBL document CHEMBL1142206, “Cysteine protease inhibitors block Toxoplasma gondii microneme secretion and cell invasion” (Antimicrob Agents Chemother, 2007).
The source made the active and inactive calls. No cut-off for these calls is given here.

Columns and labels:
Toxoplasma gondii [1] = assay: Inhibition of Toxoplasma gondii 2F1 invasion in HFF cells assessed as beta-galactosidase activity at 10 uM; type: functional, organism-based
Method in brief: (§1)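 2F1 tachyzoites in invasion medium (DMEM, 1% FBS, 10 mM HEPES) at 4 × 10^6/ml, preincubated 15 min at room temperature with inhibitor (10 or 50 μM) or DMSO, then loaded onto HFF monolayers for 30 min at 37°C, 5% CO2. Washed six times with cold PBS containing Ca/Mg, lysed, and β-gal measured with CPRG (45 min, 37°C) at A550. Two independent experiments in duplicate.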

Toxoplasma gondii [2] = assay: Reduction of MIC10 secretion in Toxoplasma gondii 2F1 at 50 uM; type: functional, organism-based
Method in brief: (§2)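 2F1 parasites in DGH medium (DMEM, 2 mM glutamine, 10 mM HEPES), ~3–6 × 10^7 per reaction, pretreated 15 min at room temperature with 50 μM inhibitor or DMSO. Induced secretion used 2 min at 37°C with 1% ethanol; basal secretion used 20 min at 37°C without ethanol. Supernatant (ESA) immunoblotted for MIC2, AMA1, MIC5, MIC10 and GRA1; chemiluminescence quantified by CCD.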

Toxoplasma gondii [3] = assay: Inhibition of Toxoplasma gondii 2F1 invasion in HFF cells by red/green invasion assay; type: functional, organism-based; conditions: 2F1, HFF
Method in brief: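 Red/green assay: 2F1 parasites (5 × 10^7/ml in invasion medium) preincubated 15 min at room temperature with inhibitor (0.1 to 100 μM) or DMSO, then put on HFF for 15 min at 37°C. After fixation, attached parasites were stained with rabbit anti-SAG1 before permeabilization and invaded ones with MAb 9E11 after 0.1% Triton; DAPI marked nuclei. Associated parasites per host nucleus normalized to solvent control; three experiments, eight fields/well.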

Toxoplasma gondii [4] = assay: Inhibition of microneme protein secretion in Toxoplasma gondii 2F1
Toxoplasma gondii [5] = assay: Reduction of MIC5 secretion in Toxoplasma gondii 2F1 at 50 uM; type: functional, organism-based; method in brief: as §2
Toxoplasma gondii [6] = assay: Inhibition of Toxoplasma gondii 2F1 invasion in HFF cells assessed as beta-galactosidase activity at 50 uM relative to control; type: functional; conditions: 2F1, HFF; method in brief: as §1
Toxoplasma gondii [7] = assay: Effect on gliding motility in Toxoplasma gondii RH at 50 uM; type: functional, organism-based
Method in brief: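 RH tachyzoites in HHE medium (HBSS, 10 mM HEPES, 1 mM EGTA), pretreated 15 min at room temperature with 50 μM inhibitor or DMSO, then allowed to glide 15 min at 37°C on slides coated with 50% FBS or poly-L-lysine. Fixed, and SAG1-containing trails stained with MAb 9E11 and visualized by epifluorescence at ×600.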

Toxoplasma gondii [8] = assay: Reduction of AMA1 secretion in Toxoplasma gondii 2F1 at 50 uM; type: functional, organism-based; method in brief: as §2

Row | Structure (SMILES) | Activity (Toxoplasma gondii [1]) | further results
1 | CC(=O)N[C@@H](Cc1ccc(O)cc1)C(=O)N[C@@H](CCCCN)C(=O)N[C@@H](CCCCN)C(=O)N[C@H](/C=C/S(=O)(=O)c1ccccc1)CC(N)=O | inactive | –
2 | CC(C)C[C@@H](NC(=O)N1CCOCC1)C(=O)N[C@@H](/C=C/S(=O)(=O)c1ccccc1)CCc1ccccc1 | – | Activity (Toxoplasma gondii [2]): Active; IC50 (Toxoplasma gondii [3]): 10 µM; IC50 (Toxoplasma gondii [4]): 25 µM; Activity (Toxoplasma gondii [5]): Active; inhibition at 50 µM (Toxoplasma gondii [6]): 70%; Activity (Toxoplasma gondii [7]): Active; Activity (Toxoplasma gondii [8]): Active
3 | Cc1cccc(C)c1C(=O)OCC(=O)CN | inactive | –
4 | CC(C)C[C@H](/C=C/S(=O)(=O)c1ccccc1)NC(=O)[C@@H](CC(C)C)NC(=O)[C@@H](CC(C)C)NC(=O)OCc1ccccc1 | inactive | Activity (Toxoplasma gondii [2]): Active; IC50 (Toxoplasma gondii [3]): 12.5 µM; IC50 (Toxoplasma gondii [4]): 50 µM; Activity (Toxoplasma gondii [5]): Active; inhibition at 50 µM (Toxoplasma gondii [6]): 50%; Activity (Toxoplasma gondii [7]): Active; Activity (Toxoplasma gondii [8]): Active
5 | CC(=O)N[C@@H](Cc1ccc(O)cc1)C(=O)N[C@@H](CCCCN)C(=O)N[C@@H](CCCNC(=N)N)C(=O)N[C@H](/C=C/S(=O)(=O)c1ccccc1)CC(N)=O | inactive | –
6 | Cc1cccc(C)c1C(=O)OCC(=O)[C@@H](N)CC(N)=O | inactive | –
7 | CC(=O)N1CCC[C@H]1C(=O)N[C@@H](CCCCN)C(=O)N[C@@H](CCCNC(=N)N)C(=O)N[C@H](/C=C/S(=O)(=O)c1ccccc1)CC(N)=O | inactive | –
8 | CC(C)C[C@H](NC(=O)[C@H]1O[C@@H]1C(=O)O)C(=O)NCCCCN=C(N)N | inactive | –
9 | CCOC(=O)[C@H]1O[C@@H]1C(=O)N[C@@H](CC(C)C)C(=O)NCCC(C)C | inactive | –
10 | Cc1cccc(C)c1C(=O)OCC(=O)[C@@H](N)CCCNC(=N)N | inactive | –
11 | O=c1oc(Cl)c(Cl)c2ccccc12 | inactive | IC50 (Toxoplasma gondii [3]): 12.5 µM
12 | CC(=O)N1CCC[C@H]1C(=O)N[C@@H](CCCNC(=N)N)C(=O)N[C@@H](CCCCN)C(=O)N[C@H](/C=C/S(=O)(=O)c1ccccc1)CC(N)=O | inactive | –
13 | CC(=O)N[C@@H](Cc1ccc(O)cc1)C(=O)N[C@@H](CCCCN)C(=O)N[C@@H](CC(C)C)C(=O)N[C@H](/C=C/S(=O)(=O)c1ccccc1)CC(N)=O | inactive | –
14 | CN1CCN(C(=O)N[C@@H](Cc2ccccc2)C(=O)N[C@H](/C=C/S(=O)(=O)c2ccccc2)CCc2ccccc2)CC1 | inactive | –
15 | CC(=O)N[C@@H](Cc1ccc(O)cc1)C(=O)N[C@@H](CCCNC(=N)N)C(=O)N[C@@H](CC(C)C)C(=O)N[C@H](/C=C/S(=O)(=O)c1ccccc1)CC(N)=O | inactive | –
16 | CCOC(=O)C1OC1C(=O)N[C@@H](CC(C)C)C(=O)NCCc1ccc(O)cc1 (stereo partly drawn) | inactive | –
17 | CC(=O)N1CCC[C@H]1C(=O)N[C@@H](CCCCN)C(=O)N[C@@H](CCCCN)C(=O)N[C@H](/C=C/S(=O)(=O)c1ccccc1)CC(N)=O | inactive | –
18 | CC(=O)N[C@@H](Cc1ccc(O)cc1)C(=O)N[C@@H](CCCNC(=N)N)C(=O)N[C@@H](CCCCN)C(=O)N[C@H](/C=C/S(=O)(=O)c1ccccc1)CC(N)=O | inactive | –
19 | Cc1cccc(C)c1C(=O)OCC(=O)[C@@H](N)CC(C)C | inactive | –
20 | CC(=O)N1CCC[C@H]1C(=O)N[C@@H](CCCNC(=N)N)C(=O)N[C@@H](CC(C)C)C(=O)N[C@H](/C=C/S(=O)(=O)c1ccccc1)CC(N)=O | inactive | –
21 | CC(C)C[C@@H](/C=C/S(C)(=O)=O)NC(=O)[C@H](CC(C)C)NC(=O)[C@H](CC(C)C)NC(=O)[C@@H](N)Cc1ccc(O)cc1 | inactive | –
22 | CC(C)C[C@H](/C=C/S(=O)(=O)c1ccccc1)NC(=O)[C@@H](CC(C)C)NC(=O)[C@@H](CC(C)C)NC(=O)Cc1cc(I)c(O)c([N+](=O)[O-])c1 | inactive | –
23 | CC(=O)N1CCC[C@H]1C(=O)N[C@@H](CCCCN)C(=O)N[C@@H](CC(C)C)C(=O)N[C@H](/C=C/S(=O)(=O)c1ccccc1)CC(N)=O | inactive | –
24 | CCC(C)[C@H](NC(=O)C1OC1C(=O)NCC(C)C)C(=O)N1CCC[C@@H]1C(=O)O (stereo partly drawn) | inactive | –
